The values that follow come from ChEMBL document CHEMBL1139157, “2,5-Disubstituted pyridines: the discovery of a novel series of 5-HT2A ligands” (Bioorg Med Chem Lett, 2007).

In data set [1] the target is D(2) dopamine receptor (Homo sapiens, UniProt P14416). Nature of the data set: Displacement of [3H]spiperone from human dopamine D2 receptor expressed in CHO cells. The format is cell-based. For orientation: Displacement assays read how much labelled ligand stays bound in the presence of the test substance.
Data set [2] concerns the target 5-hydroxytryptamine receptor 2A (Homo sapiens, UniProt P28223). The experiment in a line: Displacement of [3H]ketanserin from human 5HT2A receptor expressed in CHO cells. The format is cell-based.
The target of data set [3] is Voltage-gated inwardly rectifying potassium channel KCNH2 (Homo sapiens, UniProt Q12809). Nature of the data set: Displacement of [3H]dofetilide from hERG expressed in HEK cells. The format is cell-based, HEK293.
The target of data set [4] is T1, 5-hydroxytryptamine receptor 2C (Homo sapiens, UniProt P28335).
T1 sequence (P28335 whole entry): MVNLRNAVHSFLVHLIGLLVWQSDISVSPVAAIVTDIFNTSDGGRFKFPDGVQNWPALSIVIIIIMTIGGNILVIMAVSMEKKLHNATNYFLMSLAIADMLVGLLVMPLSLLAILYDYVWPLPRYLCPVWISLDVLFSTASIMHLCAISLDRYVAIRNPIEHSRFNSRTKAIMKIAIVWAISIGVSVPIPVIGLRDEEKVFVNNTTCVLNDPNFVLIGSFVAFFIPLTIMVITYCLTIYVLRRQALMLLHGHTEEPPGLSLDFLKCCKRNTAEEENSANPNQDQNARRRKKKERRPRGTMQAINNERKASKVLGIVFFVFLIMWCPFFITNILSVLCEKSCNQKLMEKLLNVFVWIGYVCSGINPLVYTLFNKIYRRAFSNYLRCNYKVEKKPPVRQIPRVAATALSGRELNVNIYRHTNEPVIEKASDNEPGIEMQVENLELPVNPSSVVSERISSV
Nature of the data set: Displacement of [3H][…] from human 5HT2C receptor expressed in CHO cells. The format is cell-based.

Data set [5] deals with Rattus norvegicus. The experiment in a line: Receptor occupancy ex vivo by displacement of tritiated radioligand from 5HT2A receptor in rat at 5 mg/kg, po. The format is functional. In short, it runs like this:
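Rats dosed 5 mg/kg po; [3H] selective 5-HT2A radioligand (6 lCi) given by tail vein injection. Read at 1 h. Occupancy (%) = 100 − [100·(compound counts/vehicle counts)], with vehicle counts taken as total binding.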

The nature of data set [6]: Drug level in rat plasma at 5 mg/kg, po after 1 hr. Set-up: dose 5 mg/kg, route oral. The format is ADME, organism-based. In short, it runs like this: (§1)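 Rats given 5 mg/kg po, with a radiolabeled selective 5-HT2A ligand co-administered; drug concentrations in plasma and brain measured at 1 h after dosing.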
The nature of data set [7]: Drug level in rat brain at 5 mg/kg, po after 1 hr. The format is ADME, organism-based. Also on record: dose 5 mg/kg, route oral. The following applies: read-out: Drug uptake. In short, it runs like this:
as §1

The target of data set [8] is Serotonin 2 receptors; 5-HT2a & 5-HT2c (Homo sapiens) (UniProt P28223+P28335). The experiment in a line: Selectivity for human 5HT2A receptor over human 5HT2C receptor.

For orientation: Ki means a measure of affinity in units of concentration, obtained from inhibition or displacement. A lower Ki goes with higher affinity.

Chain of Serotonin 2 receptors; 5-HT2a & 5-HT2c (Homo sapiens) (P28223 whole entry, looked up, one chain of several): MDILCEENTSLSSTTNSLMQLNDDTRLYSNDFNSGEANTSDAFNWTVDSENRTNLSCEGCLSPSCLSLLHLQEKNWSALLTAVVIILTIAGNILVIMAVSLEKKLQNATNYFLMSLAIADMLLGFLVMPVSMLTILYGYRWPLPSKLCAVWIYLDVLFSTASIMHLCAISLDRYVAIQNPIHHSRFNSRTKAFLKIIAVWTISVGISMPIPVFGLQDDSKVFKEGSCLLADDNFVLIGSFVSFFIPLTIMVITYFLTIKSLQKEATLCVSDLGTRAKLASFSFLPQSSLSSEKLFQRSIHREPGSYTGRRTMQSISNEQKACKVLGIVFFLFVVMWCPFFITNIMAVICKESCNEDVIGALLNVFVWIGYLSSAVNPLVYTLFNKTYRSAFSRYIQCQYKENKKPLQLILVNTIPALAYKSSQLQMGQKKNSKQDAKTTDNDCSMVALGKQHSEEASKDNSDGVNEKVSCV
Chain of 5-hydroxytryptamine receptor 2A (P28223 whole entry): as the sequence (P28223 whole entry, looked up, one chain of several) above
Chain of D(2) dopamine receptor (P14416 whole entry): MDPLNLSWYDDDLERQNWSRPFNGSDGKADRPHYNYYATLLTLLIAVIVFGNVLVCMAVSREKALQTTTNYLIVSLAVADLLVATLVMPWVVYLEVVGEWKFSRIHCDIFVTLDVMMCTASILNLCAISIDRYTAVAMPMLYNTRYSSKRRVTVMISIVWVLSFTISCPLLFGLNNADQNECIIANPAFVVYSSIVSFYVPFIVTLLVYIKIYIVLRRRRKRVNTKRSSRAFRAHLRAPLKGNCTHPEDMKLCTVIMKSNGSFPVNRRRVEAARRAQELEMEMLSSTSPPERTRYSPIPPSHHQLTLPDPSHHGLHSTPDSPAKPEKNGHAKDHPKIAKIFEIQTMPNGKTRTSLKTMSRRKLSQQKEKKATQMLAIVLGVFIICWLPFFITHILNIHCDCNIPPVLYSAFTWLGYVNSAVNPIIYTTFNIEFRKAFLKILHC
Chain of Voltage-gated inwardly rectifying potassium channel KCNH2 (Q12809 whole entry): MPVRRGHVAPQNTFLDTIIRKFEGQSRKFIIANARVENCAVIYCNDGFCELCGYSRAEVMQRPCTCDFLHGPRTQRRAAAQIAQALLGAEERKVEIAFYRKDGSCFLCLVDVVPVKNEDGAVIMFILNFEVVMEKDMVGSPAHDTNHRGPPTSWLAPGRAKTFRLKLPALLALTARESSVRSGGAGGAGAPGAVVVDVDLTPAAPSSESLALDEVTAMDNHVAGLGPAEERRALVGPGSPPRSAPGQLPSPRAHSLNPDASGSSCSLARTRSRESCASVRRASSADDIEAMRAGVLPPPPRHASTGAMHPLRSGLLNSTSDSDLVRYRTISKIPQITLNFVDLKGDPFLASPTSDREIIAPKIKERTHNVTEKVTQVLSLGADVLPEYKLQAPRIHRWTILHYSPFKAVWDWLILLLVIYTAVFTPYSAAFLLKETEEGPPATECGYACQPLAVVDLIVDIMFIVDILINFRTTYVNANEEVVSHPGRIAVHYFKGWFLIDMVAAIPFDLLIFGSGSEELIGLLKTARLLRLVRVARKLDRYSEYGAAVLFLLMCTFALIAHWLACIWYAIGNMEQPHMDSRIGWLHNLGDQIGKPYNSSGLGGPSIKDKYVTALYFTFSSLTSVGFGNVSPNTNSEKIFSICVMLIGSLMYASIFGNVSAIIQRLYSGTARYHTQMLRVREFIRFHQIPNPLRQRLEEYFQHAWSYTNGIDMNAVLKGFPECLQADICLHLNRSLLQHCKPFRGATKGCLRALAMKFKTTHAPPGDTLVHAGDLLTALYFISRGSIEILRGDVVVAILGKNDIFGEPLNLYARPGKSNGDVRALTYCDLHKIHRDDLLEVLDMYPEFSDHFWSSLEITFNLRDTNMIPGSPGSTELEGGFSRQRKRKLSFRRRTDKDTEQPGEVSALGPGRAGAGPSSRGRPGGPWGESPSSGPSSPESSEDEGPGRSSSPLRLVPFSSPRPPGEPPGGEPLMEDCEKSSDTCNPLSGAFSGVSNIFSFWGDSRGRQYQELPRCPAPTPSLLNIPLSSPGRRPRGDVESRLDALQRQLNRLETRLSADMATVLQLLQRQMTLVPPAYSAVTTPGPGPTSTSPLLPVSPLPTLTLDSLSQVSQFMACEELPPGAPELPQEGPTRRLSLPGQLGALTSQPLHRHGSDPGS

Consider `[O-][S+](c1ccccc1)c1ccc(/C=C/c2ccc(F)cc2F)nc1` (single isomer, unassigned; form 1) [listing 1 of 2 here], for which the inhibitory constant (Ki) in data set [1] (cho) was more than 2000 nM; in data set [2] it was 30 nM; in data set [3] it was 4200 nM; in data set [4] it was 2400 nM.
In data set [5], `[O-][S+](c1ccccc1)c1ccc(/C=C/c2ccc(F)cc2F)nc1` (stereo in doubt; 30) [listing 1 of 2 here] came in with an Activity of 90%. Also, the Ki is more than 2000 nM in data set [1] (cho), 0.79 nM in data set [2], 2800 nM in data set [3] and 30 nM in data set [4]. Also, the concentration at 1 h amounted to 230 nM in data set [6] and 1070 nM in data set [7].
For `O=S(=O)(c1ccc(F)cc1)c1ccc(CCc2ccc(F)cc2)nc1`, the Ki was more than 1000 nM in data set [1], 23 nM in data set [2] and 2700 nM in data set [4].
As to `O=S(=O)(c1ccc(F)cc1)c1ccc(CCc2ccc(F)cc2)cn1`, the Ki was more than 1000 nM in data set [1], 19 nM in data set [2], 6900 nM in data set [3] and more than 4000 nM in data set [4]. In data set [8], the Ratio Ki was more than 210.
The matching figures for `[O-][S+](c1ccc(/C=C/c2ccc(F)cc2)nc1)c1ccccc1F` (configuration not stated): more than 2000 nM, 4.6 nM, 2900 nM, 160 nM and 35.
In the case of `O=S(=O)(c1ccccc1)c1ccc(/C=C/c2ccc(F)cc2F)nc1`, the Activity in data set [5] came out at 45%. Also, the figures for the Ki in data set [1], in data set [2] and in data set [4] were more than 2000 nM, 0.86 nM and more than 4000 nM, respectively. Besides, the concentration at 1 h in data set [6] is 80 nM; in data set [7] it was 180 nM.
On to `[O-][S+](c1ccccc1)c1ccc(/C=C/c2ccc(F)cc2F)nc1` (single isomer, unassigned; form 2) [listing 1 of 2 here], for which the Ki in data set [1] was more than 2000 nM; in data set [2], 0.7 nM; in data set [3] it was 6500 nM; in data set [4] it was 25 nM.
On to `O=S(=O)(c1ccc(/C=C/c2ccncc2)nc1)c1ccccc1F`, for which the Ki was more than 2000 nM in data set [1], 790 nM in data set [2], 4200 nM in data set [3] and more than 4000 nM in data set [4]. Besides, in data set [8], the Ratio Ki is more than 5.
As for `O=S(=O)(c1ccc(F)cc1)c1ccc(/C=C/c2ccc(F)cc2)nc1`, the Ki in data set [1] was more than 1000 nM; in data set [2] it was 17 nM; in data set [4], more than 4000 nM.
For `O=S(=O)(c1ccc(/C=C/c2ccccc2O)nc1)c1ccccc1F`, the Ki in data set [1] was more than 2000 nM; in data set [2] it was 3.6 nM; in data set [3] it was 1400 nM; in data set [4] it was 810 nM. Besides, the Ratio Ki in data set [8] was determined as 220.
For `[O-][S+](c1ccc(/C=C/c2ccc(F)cc2F)nc1)c1ccccc1F` (configuration not stated), the Ki is more than 2000 nM in data set [1], 3.5 nM in data set [2] and 43 nM in data set [4].
Regarding `O=S(=O)(c1ccc(F)cc1)C1(F)CCN(CCc2ccc(F)cc2F)CC1`, in data set [8], the Ratio Ki amounted to 460. Moreover, the Ki in data set [3] was found to be 5600 nM.
Take `O=S(=O)(c1ccc(/C=C/c2ccc(F)cc2)nc1)c1cccc(F)c1`: the Ki in data set [1] is more than 1000 nM; in data set [2], 9.6 nM; in data set [3], more than 9000 nM; in data set [4], more than 4000 nM. In addition, in data set [8], the Ratio Ki was more than 420.
For `Cc1cc(F)ccc1/C=C/c1ccc(S(=O)(=O)c2ccccc2F)cn1` the same measures were more than 2000 nM, 8.2 nM, 5000 nM, 220 nM and 27.
For `N#Cc1cc(F)ccc1/C=C/c1ccc(S(=O)(=O)c2ccccc2F)cn1` the same measures were more than 2000 nM, 9.9 nM, 1500 nM, 19 nM and 2.1.
The matching figures for `O=S(=O)(c1ccccc1)c1ccc(/C=C/c2ccc(F)cc2)nc1`: more than 1000 nM, 7.4 nM, more than 9000 nM, more than 4000 nM and more than 540.
For the molecule `[O-][S+](c1ccccc1)c1ccc(/C=C/c2ccc(F)cc2F)nc1` (single isomer, unassigned; form 1) [listing 2 of 2 here], the Ratio Ki in data set [8] amounted to 80.
Turning to `O=S(=O)(c1ccc(/C=C/c2cccc(F)c2)nc1)c1ccccc1F`, the Ki in data set [1] was more than 2000 nM; in data set [2] it was 150 nM; in data set [3], more than 9000 nM; in data set [4], more than 4000 nM. Moreover, the Ratio Ki in data set [8] is more than 27.
The matching figures for `O=S(=O)(c1ccc(/C=C/c2ccc(F)cc2O)nc1)c1ccccc1F`: more than 2000 nM, 0.19 nM, 2100 nM, 580 nM and 3000.
For `O=S(=O)(c1ccc(/C=C/c2ccc(F)cc2)nc1)c1ccccc1F` the same measures were more than 1000 nM, 5.4 nM, more than 9000 nM, more than 4000 nM and more than 740.
For `O=S(=O)(c1ccc(/C=C/c2ccccc2F)nc1)c1ccccc1F` the same measures were more than 2000 nM, 2.6 nM, more than 9000 nM, more than 4000 nM and more than 1500.
`[O-][S+](c1ccccc1)c1ccc(/C=C/c2ccc(F)cc2F)nc1` (single isomer, unassigned; form 2) [listing 2 of 2 here]: the Ratio Ki in data set [8] came out at 36.
As for `O=S(=O)(c1ccc(F)cc1)c1ccc(/C=C/c2ccc(F)cc2)cn1`, the Ki is more than 1000 nM in data set [1], 28 nM in data set [2], 3300 nM in data set [3] and more than 4000 nM in data set [4]. Moreover, the Ratio Ki in data set [8] is more than 140.
The matching figures for `[O-][S+](c1ccccc1)c1ccc(/C=C/c2ccc(F)cc2)nc1` (configuration not stated): more than 2000 nM, 7.7 nM, 3900 nM, 200 nM and 26.
With `[O-][S+](c1ccccc1)c1ccc(/C=C/c2ccc(F)cc2F)nc1` (stereo in doubt; 30) [listing 2 of 2 here], the Ratio Ki in data set [8] was determined as 38.
Regarding `O=S(=O)(c1ccc(/C=C/c2ccc(F)cc2Cl)nc1)c1ccccc1F`, the Ki in data set [1] was more than 2000 nM; in data set [2], 1.8 nM; in data set [3] it was 4800 nM; in data set [4], 64 nM. Moreover, in data set [8], the Ratio Ki was determined as 36.
The matching figures for `O=S(=O)(c1ccc(/C=C/c2ccc(F)cc2F)nc1)c1ccccc1F`: more than 1000 nM, 2.6 nM, more than 9000 nM, 410 nM and 160.
As for `COc1cc(F)ccc1/C=C/c1ccc(S(=O)(=O)c2ccccc2F)cn1`, the Ki is more than 2000 nM in data set [1] and 65 nM in data set [2].
